From ChEMBL document CHEMBL4393705, “New chalcone-sulfonamide hybrids exhibiting anticancer and antituberculosis activity” (Eur J Med Chem, 2019)

Key:
Format in all cases: functional
Staphylococcus aureus = test: Antibacterial activity against Staphylococcus aureus measured every 120 mins for 36 hrs by LB broth two-fold serial dilution method
Procedure, shortened: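 Panel of 12 laboratory and clinical S. aureus strains with varied drug-susceptibility patterns. Compounds were two-fold serially diluted in LB broth from a maximum of 32 mg/L. Growth was followed by OD600 every 120 min for 36 h. Vancomycin was the positive control, and runs were in duplicate.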

CCRF-CEM = test: Anticancer activity against human CCRF-CEM cells assessed as cell growth inhibition measured after 48 hrs by SRB assay
Procedure, shortened: (§1)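 NCI-60 five-dose screen at 100, 10, 1.0, 0.1 and 0.01 µM final. Cells in RPMI-1640 with 5% FBS and 2 mM glutamine were seeded 24 h ahead at 37°C, 5% CO2. Compound exposure was 48 h, followed by TCA fixation and SRB staining, read at 515 nm. GI50 is the concentration giving 50% lower net protein increase than control, using time-zero plates.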

HL-60 = test: Anticancer activity against human HL60 cells assessed as cell growth inhibition measured after 48 hrs by SRB assay; conditions: HL-60, 48 h; for CC50: read-out: LC50 (the source's name); procedure, shortened: as §1
K562 = test: Anticancer activity against human K562 cells assessed as cell growth inhibition measured after 48 hrs by SRB assay; conditions: K562, 48 h; for CC50: read-out: LC50 (the source's name); procedure, shortened: as §1
RPMI-8226 = test: Anticancer activity against human RPMI8226 cells assessed as cell growth inhibition measured after 48 hrs by SRB assay; conditions: RPMI-8226, 48 h; for CC50: read-out: LC50 (the source's name); procedure, shortened: as §1
EKVX = test: Anticancer activity against human EKVX cells assessed as cell growth inhibition measured after 48 hrs by SRB assay; procedure, shortened: as §1
HOP-92 = test: Anticancer activity against human HOP92 cells assessed as cell growth inhibition measured after 48 hrs by SRB assay; conditions: HOP-92, 48 h; procedure, shortened: as §1
NCI-H226 = test: Anticancer activity against human NCI-H226 cells assessed as cell growth inhibition measured after 48 hrs by SRB assay; conditions: NCI-H226, 48 h; for CC50: read-out: LC50 (the source's name); procedure, shortened: as §1
NCI-H460 = test: Anticancer activity against human NCI-H460 cells assessed as cell growth inhibition measured after 48 hrs by SRB assay; conditions: NCI-H460, 48 h; procedure, shortened: as §1
HCT-15 = test: Anticancer activity against human HCT15 cells assessed as cell growth inhibition measured after 48 hrs by SRB assay; conditions: HCT-15, 48 h; procedure, shortened: as §1
HT-29 = test: Anticancer activity against human HT-29 cells assessed as cell growth inhibition measured after 48 hrs by SRB assay; conditions: HT-29, 48 h; procedure, shortened: as §1
LOX IMVI = test: Anticancer activity against human LOXIMVI cells assessed as cell growth inhibition measured after 48 hrs by SRB assay; procedure, shortened: as §1
Malme-3M = test: Anticancer activity against human MALME-3M cells assessed as cell growth inhibition measured after 48 hrs by SRB assay; procedure, shortened: as §1
M14 = test: Anticancer activity against human M14 cells assessed as cell growth inhibition measured after 48 hrs by SRB assay; conditions: M14, 48 h; for CC50: read-out: LC50 (the source's name); procedure, shortened: as §1
SK-MEL-2 = test: Anticancer activity against human SK-MEL-2 cells assessed as cell growth inhibition measured after 48 hrs by SRB assay; conditions: SK-MEL-2, 48 h; for CC50: read-out: LC50 (the source's name)
Procedure, shortened: (§2)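 NCI 60-cell screen, five-dose mode at 100, 10, 1.0, 0.1 and 0.01 µM. Cells grown in RPMI-1640 with 5% FBS and 2 mM L-glutamine, seeded and held 24 h at 37°C, 5% CO2, then exposed for 48 h. Fixed with cold TCA (10% final), stained with 0.4% SRB and read at 515 nm. Time-zero plates were used. GI50 is the concentration giving 50% lower net protein increase than control.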

IGROV-1 = test: Anticancer activity against human IGROV1 cells assessed as cell growth inhibition measured after 48 hrs by SRB assay; conditions: IGROV-1, 48 h; procedure, shortened: as §1
OVCAR-3 = test: Anticancer activity against human OVCAR3 cells assessed as cell growth inhibition measured after 48 hrs by SRB assay; conditions: OVCAR-3, 48 h; procedure, shortened: as §1
OVCAR-4 = test: Anticancer activity against human OVCAR4 cells assessed as cell growth inhibition measured after 48 hrs by SRB assay; conditions: OVCAR-4, 48 h; procedure, shortened: as §1
OVCAR-5 = test: Anticancer activity against human OVCAR5 cells assessed as cell growth inhibition measured after 48 hrs by SRB assay; conditions: OVCAR-5, 48 h; for CC50: read-out: LC50 (the source's name); procedure, shortened: as §1
OVCAR-8 = test: Anticancer activity against human OVCAR8 cells assessed as cell growth inhibition measured after 48 hrs by SRB assay; conditions: OVCAR-8, 48 h; procedure, shortened: as §1
NCI/ADR-RES = test: Anticancer activity against human NCI/ADR-RES cells assessed as cell growth inhibition measured after 48 hrs by SRB assay; procedure, shortened: as §1
A498 = test: Anticancer activity against human A498 cells assessed as cell growth inhibition measured after 48 hrs by SRB assay; conditions: A498, 48 h; for CC50: read-out: LC50 (the source's name); procedure, shortened: as §1
CAKI-1 = test: Anticancer activity against human Caki1 cells assessed as cell growth inhibition measured after 48 hrs by SRB assay; conditions: CAKI-1, 48 h; procedure, shortened: as §1
RXF 393 = test: Anticancer activity against human RXF393 cells assessed as cell growth inhibition measured after 48 hrs by SRB assay; conditions: RXF 393, 48 h; procedure, shortened: as §1
UO-31 = test: Anticancer activity against human UO31 cells assessed as cell growth inhibition measured after 48 hrs by SRB assay; conditions: UO-31, 48 h; for CC50: read-out: LC50 (the source's name); procedure, shortened: as §2
PC-3 = test: Anticancer activity against human PC3 cells assessed as cell growth inhibition measured after 48 hrs by SRB assay; conditions: PC-3, 48 h; procedure, shortened: as §1
MCF7 = test: Anticancer activity against human MCF7 cells assessed as cell growth inhibition measured after 48 hrs by SRB assay; conditions: MCF7, 48 h; procedure, shortened: as §1
MDA-MB-231 = test: Anticancer activity against human MDA-MB-231 cells assessed as cell growth inhibition measured after 48 hrs by SRB assay; conditions: MDA-MB-231, 48 h; procedure, shortened: as §1
[1] = test system: Mycolicibacterium smegmatis; test: Antibacterial activity against Mycobacterium smegmatis MC2 155 measured after 48 hrs by agar dilution SPOTi assay; conditions: MC2 155, 48 h
Procedure, shortened: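 SPOTi agar dilution on Middlebrook 7H10 without OADC. Cells were passaged in Middlebrook 7H9 and then spotted. Compounds were tested at 100, 50, 20, 10 and 5 mg/L, with kanamycin as positive control. Plates were incubated 48 h at 37°C. MIC was taken as the lowest concentration with no visible growth.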

## COc1ccc(C(=O)/C=C/c2ccc(Cl)cc2)cc1S(=O)(=O)Nc1c(N)nc(SC)[nH]c1=O
Staphylococcus aureus
  MIC: > 57 µM
CCRF-CEM
  GI50: 2660 nM
  LC50: > 100 µM
HL-60
  GI50: 3.2 µM
  CC50: > 100 µM
K562
  GI50: 2770 nM
  CC50: > 100 µM
RPMI-8226
  GI50: 2170 nM
  CC50: > 100 µM
EKVX
  GI50: 3.94 µM
  LC50 (concentration killing 50% of cells): 80.3 µM
HOP-92
  GI50: 2590 nM
  LC50: 32.6 µM
NCI-H226
  GI50: 2340 nM
  CC50: 52.9 µM
NCI-H460
  GI50: 2490 nM
  LC50 (concentration causing 50% net cell kill): 29.1 µM
HCT-15
  GI50: 3240 nM
  LC50 (concentration killing 50% of cells): 83.9 µM
HT-29
  GI50: 2.93 µM
  LC50 (concentration giving 50% net cell kill): 45.3 µM
LOX IMVI
  GI50: 1630 nM
  LC50 (concentration giving 50% net cell kill): 6.34 µM
Malme-3M
  GI50: 3.02 µM
  LC50: 41.8 µM
M14
  GI50: 2000 nM
  CC50: 15.7 µM
SK-MEL-2
  GI50: 12.8 µM
  CC50: 61.1 µM
IGROV-1
  GI50: 3250 nM
  LC50 (concentration giving 50% net cell kill): 80.2 µM
OVCAR-3
  GI50: 1940 nM
  LC50: 8 µM
OVCAR-4
  GI50: 4.5 µM
  LC50: 43.6 µM
OVCAR-5
  GI50: 2830 nM
  CC50: 38.2 µM
OVCAR-8
  GI50: 3.07 µM
  LC50 (concentration giving 50% net cell kill): 37.1 µM
NCI/ADR-RES
  GI50: 40.1 µM
  LC50: > 100 µM
A498
  GI50: 10.6 µM
  CC50: 47.6 µM
CAKI-1
  GI50: 3.83 µM
  LC50: 79.5 µM
RXF 393
  GI50: 1600 nM
  LC50 (concentration causing 50% net cell kill): 6.67 µM
UO-31
  GI50: 1890 nM
  CC50: 12.9 µM
PC-3
  GI50: 2530 nM
  LC50: 32.8 µM
MCF7
  GI50: 1970 nM
  LC50: > 100 µM
MDA-MB-231
  GI50: 3.42 µM
  LC50: 40.3 µM
[1]
  MIC: > 175 µM

## COc1ccc(C(=O)/C=C/c2ccc(Cl)cc2)cc1S(N)(=O)=O
Staphylococcus aureus
  MIC: > 57 µM
CCRF-CEM
  GI50: 3340 nM
  LC50: > 100 µM
HL-60
  GI50: 3.08 µM
  CC50: > 100 µM
K562
  GI50: 570 nM
  CC50: > 100 µM
RPMI-8226
  GI50: 2610 nM
  CC50: > 100 µM
EKVX
  GI50: 4.56 µM
  LC50 (concentration killing 50% of cells): 50.5 µM
HOP-92
  GI50: 2140 nM
  LC50: 21.4 µM
NCI-H226
  GI50: 3660 nM
  CC50: 95.7 µM
NCI-H460
  GI50: 2580 nM
  LC50 (concentration causing 50% net cell kill): 30 µM
HCT-15
  GI50: 2140 nM
  LC50 (concentration killing 50% of cells): 59.3 µM
HT-29
  GI50: 3.26 µM
  LC50 (concentration giving 50% net cell kill): 84 µM
LOX IMVI
  GI50: 1280 nM
  LC50 (concentration giving 50% net cell kill): 5.47 µM
Malme-3M
  GI50: 5.89 µM
  LC50: 54.8 µM
M14
  GI50: 2130 nM
  CC50: 21.2 µM
SK-MEL-2
  GI50: 12.4 µM
  CC50: 53.2 µM
IGROV-1
  GI50: 2670 nM
  LC50 (concentration giving 50% net cell kill): 48.1 µM
OVCAR-3
  GI50: 2040 nM
  LC50: 9.7 µM
OVCAR-4
  GI50: 3.47 µM
  LC50: 40.4 µM
OVCAR-5
  GI50: 3080 nM
  CC50: 44.9 µM
OVCAR-8
  GI50: 3.55 µM
  LC50 (concentration giving 50% net cell kill): 32.6 µM
NCI/ADR-RES
  GI50: 3.64 µM
  LC50: > 100 µM
A498
  GI50: 10.4 µM
  CC50: 47.1 µM
CAKI-1
  GI50: 2.72 µM
  LC50: 32.5 µM
RXF 393
  GI50: 1980 nM
  LC50 (concentration causing 50% net cell kill): 7.96 µM
UO-31
  GI50: 1890 nM
  CC50: 22 µM
PC-3
  GI50: 2240 nM
  LC50: 17 µM
MCF7
  GI50: 1300 nM
  LC50: > 100 µM
MDA-MB-231
  GI50: 3.48 µM
  LC50: 40.1 µM
[1]
  MIC: > 175 µM
